According to ChEMBL document CHEMBL1150804, “Nonnucleoside inhibitor of measles virus RNA-dependent RNA polymerase complex activity” (Antimicrob Agents Chemother, 2007):
Calls of active or inactive are those of the source. The rule behind the calls is not given here.

Columns and labels:
Measles morbillivirus [1] = experiment: Antiviral activity against measles virus Edm in Vero cells expressing human SLAM assessed as reduction of virus yield; format: functional, organism-based
[2] = Cytotoxicity against african green monkey Vero cells expressing human SLAM by Promega assay; format: cell-based; details: chlorocebus sabaeus
In short: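 LDH-release assay: 12,000 cells/well exposed 24 h at 37°C to twofold compound dilutions (top 150 μM, or 300 μM for one compound), four replicates. Formazan read at 490 nm; % viability = 100 − [(experimental − background)/(maximum − background) × 100]; four experiments.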

[3] = Cytotoxicity against african green monkey Vero cells expressing human SLAM assessed as reduction in viable cells after 30 hrs by trypan blue exclusion assay; format: cell-based; details: chlorocebus sabaeus
In short: (§1)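 Trypan blue exclusion: 2 × 10^5 cells/well with fivefold compound dilutions (top 500 μM), 37°C for 30 h, three replicates per concentration. Detached cells stained with trypan blue 15 min at room temperature; live cells counted on a hemacytometer; expressed vs DMSO controls; three experiments.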

[4] = Selectivity index, ratio of CC50 for african green monkey Vero cells by Promega assay to IC50 for measles virus Edm; format: functional
[5] = Selectivity index, ratio of CC50 for african green monkey Vero cells by trypan blue exclusion assay to IC50 for measles virus Edm; format: functional
Measles morbillivirus [6] = experiment: Antiviral activity against measles virus assessed as inhibition of viral H and F protein-mediated cell-cell fusion at 150 uM; format: functional, organism-based
In short: (§2)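 Cells (6 × 10^5/well) transfected with 4 μg each of MV H and F plasmids; at 4 h moved into wells with twofold compound dilutions (top 150 μM). Fusion scored microscopically, photographed at 24 h; at 48 h syncytium-linked cytotoxicity measured by LDH-release assay, % vs DMSO; four replicates.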

Measles morbillivirus [7] = experiment: Antiviral activity against measles virus assessed as inhibition of viral H and F protein-mediated cell-cell fusion; format: functional, organism-based; in short: as §2
Measles morbillivirus [8] = experiment: Antiviral activity against measles virus assessed as inhibition of virus mediated cytopathogenicity at 15 uMby syncytium formation assay; format: functional, organism-based; details: 15 uM
Measles morbillivirus [9] = experiment: Antiviral activity against measles virus assessed as inhibition of viral H and F protein-mediated cell-cell fusion at 15 uM; format: functional, organism-based; in short: as §2
Measles morbillivirus [10] = experiment: Antiviral activity against measles virus genotype D9 assessed as reduction of virus yield; format: functional, organism-based
In short: (§3)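 Clinical MV isolates (grown on Vero-SLAM) infected at MOI 0.1 PFU/cell into 4 × 10^5 cells with threefold compound dilutions (top 37.5 μM) or DMSO at 37°C. At 36 h, cell-associated virus titered by TCID50; EC50 at 50% of DMSO yield; two experiments.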

[11] = test system: Measles virus genotype D7; experiment: Antiviral activity against measles virus genotype D7 assessed as reduction of virus yield; format: functional, organism-based; details: Measles morbillivirus; in short: as §3
[12] = test system: Measles virus genotype D6; experiment: Antiviral activity against measles virus genotype D6 assessed as reduction of virus yield; format: functional, organism-based; details: Measles morbillivirus; in short: as §3
Measles morbillivirus [13] = experiment: Antiviral activity against measles virus genotype C assessed as reduction of virus yield; format: functional, organism-based; in short: as §3
Measles morbillivirus [14] = experiment: Antiviral activity against measles virus genotype B3-2 assessed as reduction of virus yield; format: functional, organism-based; in short: as §3
Vero = experiment: Cytotoxicity against african green monkey Vero cells expressing human SLAM assessed as reduction in viable cells at 500 uM after 30 hrs by trypan blue exclusion assay; format: cell-based; details: chlorocebus sabaeus; in short: as §1
Measles morbillivirus [15] = experiment: Antiviral activity against measles virus Alaska assessed as reduction of virus yield in presence of 10 mg/ml BSA; format: functional, organism-based
In short: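 Specificity test with MV-Alaska: 4 × 10^5 cells infected in serum-free medium at MOI 0.1 or 0.5 PFU/cell with fourfold dilutions (top 12.5 μM), with or without BSA at 10 mg/ml final.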

Morbillivirus canis = experiment: Antiviral activity against Canine distemper virus assessed as reduction of virus yield; format: functional, organism-based
In short: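 Virus-yield dose-response: 4 × 10^5 cells/well infected at MOI 0.1 PFU/cell (CDV stocks grown on Vero-dogSLAM) with twofold compound dilutions (top 75 μM) or DMSO; kept at 37°C with compound. At 36 h, cell-associated virus titered by TCID50 (Spearman-Karber); titers normalized to DMSO; EC50 taken at 50% of DMSO yield; two experiments.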

[16] = test system: Human parainfluenza virus 2; experiment: Antiviral activity against human parainfluenza virus 2 assessed as reduction of virus yield at 75 uM; format: functional, organism-based; details: Human orthorubulavirus 2
Measles morbillivirus [17] = experiment: Antiviral activity against measles virus Edm in Vero cells expressing human SLAM assessed as reduction of virus yield preincubated in culture medium for 24 hrs; format: functional, organism-based
Measles morbillivirus [18] = experiment: Antiviral activity against measles virus genotype G2 assessed as reduction of virus yield; format: functional, organism-based; in short: as §3
Measles morbillivirus [19] = experiment: Antiviral activity against measles virus genotype G3 assessed as reduction of virus yield; format: functional, organism-based; in short: as §3
Measles morbillivirus [20] = experiment: Antiviral activity against measles virus genotype H2 assessed as reduction of virus yield; format: functional, organism-based; in short: as §3
Measles virus genotype A = experiment: Antiviral activity against measles virus genotype A assessed as reduction of virus yield; format: functional, organism-based; details: Measles morbillivirus; in short: as §3
BSR T7/5 [21] = experiment: Inhibition of measles virus RNA-dependent RNA polymerase complex activity in BSR T7/5 cells assessed as CAT promoter expression by minireplicon assay; format: cell-based; details: Measles morbillivirus
In short: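 BSR T7/5 cells (5 × 10^5) transfected with MV L (0.24 μg), N (0.94 μg), P (0.29 μg) plasmids plus 2 μg CAT minigenome; controls lacked L. At 2 h, threefold compound dilutions (top 30 μM) or DMSO added.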

Measles morbillivirus [22] = experiment: Antiviral activity against measles virus assessed as reduction of virus yield at 15 uM administered 12 hrs postinfection; format: functional; set-up: scale not given: the % may be the effect or the level left
In short: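 One-step time-of-addition: 3 × 10^5 cells infected with MV at MOI 1.0 PFU/cell; compound (15 μM final) added at set times postinfection; DMSO controls. At 20 h postinfection, cell-associated virus harvested and titered by TCID50; two experiments.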

BSR T7/5 [23] = experiment: Inhibition of Nipah virus RNA-dependent RNA polymerase complex activity in BSR T7/5 cells assessed as CAT promoter expression by minireplicon assay; format: cell-based; details: Henipavirus nipahense
In short: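 BSR T7/5 cells (T7 polymerase-expressing) transfected with plasmids for Nipah L (0.4 μg), N (1.25 μg), P (0.8 μg) plus 3.5 μg Nipah CAT minigenome reporter; controls lacked L plasmid. Compound added 2 h posttransfection in threefold dilutions (highest 30 μM), DMSO controls.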

Escherichia phage T7 = experiment: Inhibition of Enterobacteria phage T7 polymerase assessed as F protein synthesis by in vitro transcription/translation assay
In short: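 Cell-free rabbit reticulocyte lysate with 0.5 μg T7-promoter MV F plasmid, 20 μCi [35S]methionine and 50 μM compound or DMSO, 30°C for 90 min. Products separated on 12% SDS gels and autoradiographed. Control: plasmid with F gene reversed relative to the T7 promoter.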

Which EC50 (Measles morbillivirus [1]) does the source give for `Cc1ccc2[nH]c(=O)c(CNS(=O)(=O)c3ccccc3)c(-c3ccccc3)c2c1` here?
Its EC50 is 15700 nM.

And the CC50 [2]?
Its CC50 is greater than 150000 nM.

And the CC50 at 30 h [3]?
The CC50 at 30 h was 71000 nM.

And the “Ratio CC50/EC50” value [4]?
The value was greater than 10.

And the “Ratio CC50/EC50” value [5]?
Its value is 4.5.

With `Cc1ccc2nsnc2c1S(=O)(=O)Nc1ccc(Cl)cc1` as the molecule, how does the EC50 (Measles morbillivirus [1]) read?
Its EC50 is 2000 nM.

And the CC50 [2]?
Its CC50 is 100000 nM.

And the “Ratio CC50/EC50” value [4]?
Its value is 50.

For `Cn1nc(C(F)(F)F)cc1C(=O)Nc1ccc(S(=O)(=O)N2CCCC2)cc1`, which EC50 (Measles morbillivirus [1]) is on record?
Its EC50 is 240 nM.

What about the CC50 [2] of the same molecule?
The CC50 was greater than 300000 nM.

What about the Activity (Measles morbillivirus [6]) of the same molecule?
The Activity was “inactive”.

And the Activity (Measles morbillivirus [7])?
The Activity was “Active”.

What about the Activity (Measles morbillivirus [8]) of the same molecule?
The Activity was “Active”.

And the Activity (Measles morbillivirus [9])?
Its Activity is “inactive”.

And the EC50 (Measles morbillivirus [10])?
Its EC50 is 90 nM.

And the EC50 [11]?
Its EC50 is 80 nM.

What about the EC50 [12] of the same molecule?
Its EC50 is 100 nM.

And the EC50 (Measles morbillivirus [13])?
Its EC50 is 110 nM.

And the EC50 (Measles morbillivirus [14])?
Its EC50 is 140 nM.

What about the CC50 at 30 h [3] of the same molecule?
Its CC50 at 30 h is greater than 500000 nM.

What about the Activity (Vero) of the same molecule?
Its Activity is 20%.

What about the Activity (Measles morbillivirus [15]) of the same molecule?
Its Activity is “Active”.

And the EC50 (Morbillivirus canis)?
Its EC50 is 28000 nM.

What about the EC50 [16] of the same molecule?
Its EC50 is greater than 75000 nM.

And the Activity (Measles morbillivirus [17])?
Its Activity is “Active”.

And the EC50 (Measles morbillivirus [18])?
The EC50 was 50 nM.

What about the EC50 (Measles morbillivirus [19]) of the same molecule?
The EC50 was 110 nM.

And the EC50 (Measles morbillivirus [20])?
Its EC50 is 35 nM.

And the EC50 (Measles virus genotype A)?
The EC50 was 240 nM.

What about the Activity (BSR T7/5 [21]) of the same molecule?
Its Activity is “Active”.

And the Activity (Measles morbillivirus [22])?
Its Activity is 99.9%.

And the Activity (BSR T7/5 [23])?
The Activity was “inactive”.

What about the Activity (Escherichia phage T7) of the same molecule?
The Activity was “inactive”.

With `O=C(NC(=O)N(c1ccc(Cl)cc1)S(=O)(=O)c1ccccc1)Nc1ccccc1Cl` as the molecule, how does the EC50 (Measles morbillivirus [1]) read?
Its EC50 is 2800 nM.

And the CC50 [2]?
Its CC50 is 121000 nM.

What about the “Ratio CC50/EC50” value [4] of the same molecule?
The value was 43.2.
